Compound activity: PubChem BioAssay, The Scripps Research Institute Molecular Screening Center
PRMT1 FP inh: PRMT1 (human) inhibition, primary screen; Q99873; recombinant PRMT1, activity-based probe fluorescence polarization; inhibition, % at 2.79 µM; actives 1.3% (n = 370,000); AID 652257;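 active = inhibition above about 21% made by adding two undisclosed values, limit read from the data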
rCAG binder: binds r(CAG) RNA repeats; inhibition, % at 3 µM; r(CAG) RNA repeat, TO-PRO-1 dye displacement fluorescence; actives 1.3% (n = 370,000);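 active = inhibition above the plate cutoff, the mean of all test compounds on that plate plus 3 SD, cut at about 35% in these data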;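 also: 0% = DMSO alone and 100% = 100 µM mitoxantrone as full dye displacement; higher means more dye released from RNA so lower well fluorescence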
HTRA1 inhibitor: blocks human HTRA1 serine peptidase; AID 504803; actives 0.5% (n = 340,000); recombinant HTRA1, FP-rhodamine activity-based probe, fluorescence polarization; inhibition, % at 5.96 µM; in the data active = inhibition above about 36%;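 also: 0% = enzyme with DMSO and 100% = wells lacking enzyme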
Target sequence (Q92743 whole entry, looked up): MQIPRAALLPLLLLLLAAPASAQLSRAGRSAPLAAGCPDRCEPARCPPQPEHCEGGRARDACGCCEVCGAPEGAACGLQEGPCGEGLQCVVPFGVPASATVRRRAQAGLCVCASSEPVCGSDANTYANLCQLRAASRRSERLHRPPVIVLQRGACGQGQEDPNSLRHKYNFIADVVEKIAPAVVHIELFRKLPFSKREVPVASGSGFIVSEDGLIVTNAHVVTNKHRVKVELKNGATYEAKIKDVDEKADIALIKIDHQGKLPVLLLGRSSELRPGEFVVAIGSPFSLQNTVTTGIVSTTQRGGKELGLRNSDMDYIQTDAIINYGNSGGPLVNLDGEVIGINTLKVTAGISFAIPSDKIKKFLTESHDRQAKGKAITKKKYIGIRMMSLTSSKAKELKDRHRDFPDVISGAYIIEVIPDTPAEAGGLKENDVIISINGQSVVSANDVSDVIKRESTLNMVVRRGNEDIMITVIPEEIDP
SIAE inh: human SIAE inhibition, primary screen; AID 1053197; actives 0.69% (n = 370,000); inhibition, % at 9.66 µM; SIAE FP-Rh probe binding, fluorescence polarization; Q9HAT2;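 active = inhibition above a cutoff: mean of compounds within the control limits plus 3 SD of those, cut at about 17% in these data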;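 also: 0% = plate median of compound wells and 100% = probe without SIAE protein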
ABHD4 inh: inhibits mouse alpha/beta hydrolase domain 4. actives 0.54% (n = 370,000). AID 720543. Q8VD66. inhibition, % at 8.92 µM. purified mABHD4, FP-Rh probe fluorescence polarization;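 active = inhibition exceeding the mean over every tested compound plus 3 SD, cut at about 30% in these data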;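 also: 0% = plate median of compound wells and 100% = S159A mutant with DMSO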
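Assay system: mouse ABHD4 enzyme, wild type / Also added: fluorescent activity-based probe FP-Rh / Doses: single nominal dose of 8.92 µM, 0.89% DMSO final / Timing: 45 min compound pre-incubation plus 60 min probe step, 25 °C / Signal: FP readout, ex 525 nm / em 598 nm / Control set: S159A mutant/DMSO as 100%, compound-well median as 0%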
PRMT1 inh conf: PRMT1 (human) inhibition, FP confirmation | shares compounds with PRMT1 FP inh | inhibition, % at 2.79 µM | AID 687036 | recombinant His-PRMT1, activity-based probe fluorescence polarization | actives 42% (n = 3,300);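 active = mean inhibition across replicates above the hit cutoff derived for the earlier primary screen, cut at about 22% in these data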
The depositor's hits bear a star; nt = not tested or not shown. An excerpt weighted towards active compounds, which were near 3.3% of everything screened.

SMILES	PRMT1 FP inh	rCAG binder	HTRA1 inhibitor	SIAE inh	ABHD4 inh	PRMT1 inh conf
Cc1ccc(-c2csc(Nc3ccc(S(N)(=O)=O)cc3)n2)o1	71.5*	19.9	-2.4	6.8	-5.4	39.7*
C=CCc1cccc2cc(C(=O)Nc3ccccc3C(=O)O)c(=O)oc12	36.0*	37.6*	nt	-15.7	-9.9	18.2
COC(=O)c1ccc2nc(-c3ccco3)c(Cc3ccccc3C(F)(F)F)n2c1	33.8*	21.9	nt	-1.0	3.0	16.4
O=C1NNC(c2ccccc2)=N/C1=C\c1ccco1	29.8*	23.0	22.4	12.0	29.5	13.0
Cc1ccc(NC(=O)COC(=O)c2ccc(CN3CCCC3=O)cc2)cc1C	0.9	-3.9	0.9	9.6	6.1	nt
CC(=O)NC(c1ccc(F)c(F)c1)c1nc(-c2cnc3ccccc3c2)cs1 (stereo not drawn)	31.8*	3.1	nt	-3.7	-5.8	3.3
CCOC(=O)c1c(-c2ccco2)csc1N	25.0*	14.2	1.1	3.1	21.2	6.3
COc1ccc(OCCOc2ccc(S(=O)(=O)N3CCCC3)cc2C(N)=O)cc1	1.1	-2.5	0.3	-2.2	3.4	nt
CC(=O)Nc1ccc(S[C@@H](CCN2CC[C@H](O)CCC2=O)c2ccccc2)cc1	35.8*	-3.8	-2.3	2.6	-3.5	28.1*
CCOC(=O)C1=C(Cc2ccc(C)cc2)C(=O)c2ccccc2C1=O	92.1*	6.0	nt	-4.4	-34.8	27.3*
CC(C)C(=O)N(c1ccc2oc(=O)sc2c1)S(=O)(=O)c1cccs1	52.8*	9.1	19.3	-10.1	-8.8	7.6
COc1ccc(NC(=O)CSc2ccc(-c3ccco3)nn2)cc1	37.1*	20.5	-5.1	11.5	19.0	53.8*
Cc1cc(S(=O)(=O)N2CCCCC2)c(C)s1	-4.4	-1.0	0.5	1.3	-6.5	nt
O=C(Nc1ccc(F)cc1)NC1CCN(Cc2nnnn2Cc2ccco2)CC1	28.7*	11.4	4.5	-0.6	-7.9	10.7
O=C(NCc1ccccc1)c1cc2ccc(O)cc2oc1=O	0.1	4.5	-3.0	0.1	0.1	nt
O=[N+]([O-])c1cc(-c2ncccn2)c([N+](=O)[O-])s1	28.1*	-0.2	0.8	9.4	0.6	36.5*
O=C(O)c1cc(=S)nc[nH]1	38.7*	-1.6	-3.2	1.9	15.9	60.0*
O=C(CCc1ccccc1)N[C@H]1C(=O)CCC[C@]12C(=O)N(Cc1ccccc1)c1ccccc12	3.5	-0.1	nt	-1.4	1.6	nt
O=[N+]([O-])c1ccc(N2CCN(Cc3ccccc3)CC2)c2c1no[n+]2[O-]	54.4*	0.5	1.1	-7.4	-12.3	19.4
COc1ccccc1NS(=O)(=O)c1ccc(O)c(C(=O)OCC(=O)N2CCc3ccccc32)c1	0.9	14.1	-4.4	-3.3	3.8	nt
CC(C)(C)C(=O)NCC12C=CC(O1)C1C(=O)N(c3ccccc3)C(=O)C12 (stereo not drawn)	80.7*	1.8	7.7	-0.5	13.1	56.0*
CCOc1ccc(N2C(=O)CC(NCC#N)C2=O)cc1 (stereo not drawn)	33.1*	-1.0	0.3	2.5	4.0	45.7*
Cc1ccc(N2C(=O)c3ccc(C(=O)N4CCOCC4)cc3C2=O)cc1C	1.9	-0.8	-8.0	-11.6	7.2	nt
COC(=O)c1scc(C)c1NC(=O)c1ccc(Cl)cc1	nt	nt	-0.1	nt	nt	nt
CC(C)COC(=O)NCC12C=CC(O1)C1C(=O)N(c3ccc(Cl)cc3)C(=O)C12 (stereo not drawn)	37.4*	-0.5	0.6	-0.1	3.5	33.3*
SMILES	PRMT1 FP inh	rCAG binder	HTRA1 inhibitor	SIAE inh	ABHD4 inh	PRMT1 inh conf
COc1ccccc1/C=N/NC(=O)CSc1cc(C)nc2ccccc12	33.2*	-2.8	-9.6	-8.8	-0.7	1.2
CC(C)c1[nH]nc2c1C(c1ccccc1)N(c1ccccc1)C2=O (stereo not drawn)	-0.1	1.6	nt	-5.7	11.1	nt
CCOc1ccc(N2C(=O)CC(NC3CCN(C(=O)c4cccc(Cl)c4)CC3)C2=O)cc1 (stereo not drawn)	65.5*	-5.0	-1.1	-5.6	1.6	2.3
N#Cc1cc2c(=O)n3ccccc3nc2n(Cc2ccco2)c1=NC(=O)c1ccco1	31.9*	23.4	-0.9	-4.6	3.7	2.4
Cc1c(NC(=O)C2CCCN(S(=O)(=O)c3ccc(F)cc3)C2)c(=O)n(-c2ccccc2)n1C (stereo not drawn)	5.6	2.1	nt	-3.8	4.4	nt
CCC(C(=O)NC(C)(C)C)N(C(=O)Cn1nnc(-c2cccs2)n1)c1cnc2ccccc2c1 (stereo not drawn)	-0.5	-3.1	-6.1	-0.5	-5.9	nt
COC(=O)C1CCN(C2CC(=O)N(c3cc(C)cc(C)c3)C2=O)CC1 (stereo not drawn)	56.8*	-4.9	6.1	-5.8	4.3	-2.4
Cc1ccc(NC(=O)CC2SC(=O)NC2=O)cc1 (stereo not drawn)	55.6*	15.2	-6.7	-3.9	-14.4	75.7*
CN1C2=N[C@@H](c3cccc(C(F)(F)F)c3)CC(=O)N2/C(=C\c2ccccc2)[C@H]1c1ccccc1	55.5*	nt	nt	0.5	17.3	47.1*
Cc1cc(C)c(NC(=O)c2ccc3c(c2)NC(=O)C(C)S3)c(C)c1 (stereo not drawn)	0.7	3.3	-6.3	3.7	0.5	nt
COc1ccc(-n2c(C)cc(/C=C3\SC(=S)NC3=O)c2C)cc1	-2.0	13.5	-7.3	-1.1	7.3	nt
CCC(CC)c1nn2c(N)c(/C=C3\C=Nc4ccccc43)c(=O)nc2s1	-3.5	9.2	-0.1	5.1	3.8	nt
NS(=O)(=O)c1ccc(NC(=S)NC(=O)C2CCCCC2)cc1	-1.7	4.0	3.5	-7.6	-14.1	nt
COc1ccc(OC)c(N=c2ssnc2Cl)c1	74.9*	8.1	13.4	2.2	13.4	81.3*
Nc1n[nH]c(=S)n1/N=C1/C(=O)Nc2ccccc21	42.8*	13.5	6.8	-1.7	-4.0	39.7*
CCOC(=O)NC(=O)/C(C#N)=N\Nc1ccc(Cl)cc1	3.1	23.9	-4.0	-1.7	2.3	nt
COC(=O)[C@@]1(C)[C@H]2C(=O)N(Cc3ccccc3)C(=O)[C@H]2[C@H]2CN=C(SC)N21	4.1	-0.3	9.5	7.3	4.1	nt
Cc1ccc(CNS(=O)(=O)c2ccc(CN3C(=O)c4cccnc4C3=O)cc2)o1	26.1*	-0.7	7.2	6.8	10.1	13.4
C[C@@H](CO)NC(=O)[C@H]1O[C@@H](n2ccc(=O)[nH]c2=O)[C@H](O)[C@@H]1O	2.5	3.6	nt	6.7	6.3	nt
COCCCNC(=S)N/N=C/c1ccc(OC)cc1	29.2*	-2.3	nt	1.3	-1.8	2.2
Cc1ccccc1N1C(=O)CC(Sc2nnc(-c3ccccc3)o2)C1=O (stereo not drawn)	83.4*	3.7	-1.2	-4.2	-8.3	67.6*
O=C(CSc1nc(O)cc(=O)[nH]1)N1CCCc2ccccc21	25.6*	21.0	-1.6	14.5	2.2	6.8
Cc1ccc(CNC(=O)C2CC(c3cccc(F)c3)=NO2)cc1 (stereo not drawn)	1.2	-3.0	-8.6	6.0	0.7	nt
